According to BindingDB's records for doi:10.1128/aac.00119-07 (Emory University, 2007):

Columns and labels:
Reverse transcriptase [1] = target: T1, Reverse transcriptase (Human immunodeficiency virus 1, UniProt Q9WKE8); assay: Inhibition of HIV1 LAI reverse transcriptase wild type in presence of 5 mM ATP by heteropolymeric DNA polymerase assay
Procedure, shortened: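 Heteropolymeric DNA assay with 5 mM ATP added: immobilized 18-mer primer, 5′-A12-(GTCA)5 50-mer template, dATP/dGTP/dCTP/BrdUTP at 1.0 μM each, HEPES 50 mM pH 7.3, MgCl2 10 mM. RT 30–100 pM, incubated at 33°C for 180 min. NaOH strand separation, then anti-BrdU-AP detection at 405 nm. IC50 fitted from seven inhibitor concentrations; two to four runs in duplicate.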

Reverse transcriptase [2] = target: T1, Reverse transcriptase; assay: Inhibition of HIV1 pNL4-3 reverse transcriptase wild type pNL4-3 by heteropolymeric DNA polymerase assay
Procedure, shortened: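 Heteropolymeric assay without ATP: plate-bound 18-mer DNA primer (~110 nM) with 50-mer 5′-A12-(GTCA)5 template (190 nM). dATP, dGTP, dCTP and BrdUTP at 1.0 μM each, in HEPES 50 mM pH 7.3, MgCl2 10 mM. RT 30–100 pM, 33°C for 180 min, then NaOH dehybridization and anti-BrdU-AP tracer read at 405 nm. IC50 from seven triphosphate concentrations; two to four runs in duplicate.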

Row | IC50 (Reverse transcriptase [1]) | IC50 (Reverse transcriptase [2]) | Structure (SMILES)
1 | 0.9 µM | 1.2 µM | Nc1nc2c(c(=O)[nH]1)NCN2[C@H]1C=C[C@@H](COP(=O)(O)OP(=O)(O)OP(=O)(O)O)C1 [Carbovir-Triphosphate]
2 | 1.3 µM | 1.2 µM | C[C@@H](Cn1cnc2c(N)ncnc21)OCP(=O)(O)OP(=O)(O)OP(=O)(O)O [Tenofovir diphospahte]
